Measurements reported in ChEMBL document CHEMBL5653631, “A Potent and Selective ULK1 Inhibitor Suppresses Autophagy and Sensitizes Cancer Cells to Nutrient Stress” (iScience, 2018).
Blank lines part the entries; values can stand above or below the compound they belong to.

How the values were obtained:
[1] = biological target: T1, Mitogen-activated protein kinase kinase kinase 2 (Homo sapiens) (UniProt Q9Y2U5); assay: Inhibition of human recombinant MAP3K2 at 500 nM in presence of ATP by radiometric assay relative to control
T1 sequence (whole entry): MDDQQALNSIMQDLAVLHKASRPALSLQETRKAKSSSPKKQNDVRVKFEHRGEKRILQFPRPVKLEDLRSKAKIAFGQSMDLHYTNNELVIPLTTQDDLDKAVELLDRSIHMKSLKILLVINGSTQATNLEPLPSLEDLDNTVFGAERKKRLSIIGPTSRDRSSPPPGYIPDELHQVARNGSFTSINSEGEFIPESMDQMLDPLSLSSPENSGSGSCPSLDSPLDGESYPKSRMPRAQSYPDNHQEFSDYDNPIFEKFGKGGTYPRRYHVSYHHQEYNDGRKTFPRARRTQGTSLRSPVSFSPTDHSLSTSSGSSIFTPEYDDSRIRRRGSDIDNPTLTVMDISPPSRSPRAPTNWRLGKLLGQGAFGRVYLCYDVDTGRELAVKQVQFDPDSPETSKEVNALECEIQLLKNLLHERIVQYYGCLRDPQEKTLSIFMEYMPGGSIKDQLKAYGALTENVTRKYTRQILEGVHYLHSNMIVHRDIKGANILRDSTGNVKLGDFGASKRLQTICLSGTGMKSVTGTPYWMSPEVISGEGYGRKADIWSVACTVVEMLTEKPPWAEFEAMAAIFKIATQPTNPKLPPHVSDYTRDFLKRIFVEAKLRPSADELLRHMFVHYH

[2] = biological target: Rho-associated protein kinase 1 (Homo sapiens) (UniProt Q13464); assay: Inhibition of human recombinant ROCK1 at 500 nM related to control ULK1
[3] = biological target: Protein kinase C theta type (Homo sapiens) (UniProt Q04759); assay: Inhibition of human recombinant PKCt at 500 nM in presence of ATP by radiometric assay relative to control
[4] = biological target: Tyrosine-protein kinase Blk (Homo sapiens) (UniProt P51451); assay: Inhibition of human recombinant BLK at 15 nM in presence of ATP by radiometric assay relative to control
Outline: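 Part of a radiometric in vitro activity panel of 327 recombinant human kinases. Each kinase was tested in duplicate at one inhibitor concentration. Activity remaining was expressed as a percentage of the vehicle control, and percent inhibition was taken as 100 minus that value.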

[5] = biological target: Ephrin type-A receptor 4 (Homo sapiens) (UniProt P54764); assay: Inhibition of human recombinant EphA4 at 15 nM in presence of ATP by radiometric assay relative to control
[6] = biological target: Tyrosine-protein kinase Lck (Homo sapiens) (UniProt P06239); assay: Inhibition of human recombinant LCK at 15 nM in presence of ATP by radiometric assay relative to control
[7] = biological target: Transient receptor potential cation channel subfamily M member 7 (Homo sapiens) (UniProt Q96QT4); assay: Inhibition of human recombinant ChaK1 at 15 nM in presence of ATP by radiometric assay relative to control
[8] = biological target: Insulin receptor-related protein (Homo sapiens) (UniProt P14616); assay: Inhibition of human recombinant IRR at 40 nM related to control ULK1
[9] = biological target: T2, Serine/threonine-protein kinase Nek1 (Homo sapiens) (UniProt Q96PY6); assay: Inhibition of human recombinant NEK1 at 40 nM in presence of ATP by radiometric assay relative to control
T2 sequence (whole entry): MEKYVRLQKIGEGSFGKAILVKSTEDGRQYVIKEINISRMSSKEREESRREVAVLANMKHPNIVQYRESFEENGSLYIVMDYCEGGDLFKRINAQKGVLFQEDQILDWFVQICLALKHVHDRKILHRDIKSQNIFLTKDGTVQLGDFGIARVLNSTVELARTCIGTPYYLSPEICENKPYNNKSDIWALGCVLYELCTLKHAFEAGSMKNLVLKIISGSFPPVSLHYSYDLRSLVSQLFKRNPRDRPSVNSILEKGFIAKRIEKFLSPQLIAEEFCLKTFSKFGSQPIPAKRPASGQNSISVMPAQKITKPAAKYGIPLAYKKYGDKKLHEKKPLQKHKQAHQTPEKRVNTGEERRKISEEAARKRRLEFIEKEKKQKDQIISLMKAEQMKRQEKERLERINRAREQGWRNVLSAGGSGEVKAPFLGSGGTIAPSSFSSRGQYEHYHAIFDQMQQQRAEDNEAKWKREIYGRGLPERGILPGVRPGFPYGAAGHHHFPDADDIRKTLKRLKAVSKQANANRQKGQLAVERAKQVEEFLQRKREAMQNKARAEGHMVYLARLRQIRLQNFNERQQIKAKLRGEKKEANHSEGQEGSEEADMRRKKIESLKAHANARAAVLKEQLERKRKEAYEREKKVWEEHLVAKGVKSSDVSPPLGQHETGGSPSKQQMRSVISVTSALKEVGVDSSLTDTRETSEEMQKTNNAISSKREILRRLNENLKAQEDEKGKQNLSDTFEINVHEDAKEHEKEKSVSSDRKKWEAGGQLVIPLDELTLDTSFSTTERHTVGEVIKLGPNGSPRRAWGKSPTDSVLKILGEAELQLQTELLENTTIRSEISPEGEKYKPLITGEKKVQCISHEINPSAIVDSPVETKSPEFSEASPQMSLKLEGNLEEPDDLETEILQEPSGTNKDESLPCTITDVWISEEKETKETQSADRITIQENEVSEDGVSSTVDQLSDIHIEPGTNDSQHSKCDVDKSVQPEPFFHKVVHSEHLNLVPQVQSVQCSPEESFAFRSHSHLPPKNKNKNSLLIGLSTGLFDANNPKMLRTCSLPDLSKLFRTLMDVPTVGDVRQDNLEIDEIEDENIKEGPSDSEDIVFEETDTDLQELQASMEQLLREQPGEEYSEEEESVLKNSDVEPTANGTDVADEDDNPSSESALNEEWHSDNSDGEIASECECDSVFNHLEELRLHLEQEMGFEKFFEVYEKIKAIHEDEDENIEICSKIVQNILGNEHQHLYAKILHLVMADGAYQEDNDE

[10] = biological target: Serine/threonine-protein kinase PAK 4 (Homo sapiens) (UniProt O96013); assay: Inhibition of human recombinant PAK4 at 40 nM in presence of ATP by radiometric assay relative to control

Sequence of Protein kinase C theta type (Homo sapiens) (Q04759 whole entry, looked up): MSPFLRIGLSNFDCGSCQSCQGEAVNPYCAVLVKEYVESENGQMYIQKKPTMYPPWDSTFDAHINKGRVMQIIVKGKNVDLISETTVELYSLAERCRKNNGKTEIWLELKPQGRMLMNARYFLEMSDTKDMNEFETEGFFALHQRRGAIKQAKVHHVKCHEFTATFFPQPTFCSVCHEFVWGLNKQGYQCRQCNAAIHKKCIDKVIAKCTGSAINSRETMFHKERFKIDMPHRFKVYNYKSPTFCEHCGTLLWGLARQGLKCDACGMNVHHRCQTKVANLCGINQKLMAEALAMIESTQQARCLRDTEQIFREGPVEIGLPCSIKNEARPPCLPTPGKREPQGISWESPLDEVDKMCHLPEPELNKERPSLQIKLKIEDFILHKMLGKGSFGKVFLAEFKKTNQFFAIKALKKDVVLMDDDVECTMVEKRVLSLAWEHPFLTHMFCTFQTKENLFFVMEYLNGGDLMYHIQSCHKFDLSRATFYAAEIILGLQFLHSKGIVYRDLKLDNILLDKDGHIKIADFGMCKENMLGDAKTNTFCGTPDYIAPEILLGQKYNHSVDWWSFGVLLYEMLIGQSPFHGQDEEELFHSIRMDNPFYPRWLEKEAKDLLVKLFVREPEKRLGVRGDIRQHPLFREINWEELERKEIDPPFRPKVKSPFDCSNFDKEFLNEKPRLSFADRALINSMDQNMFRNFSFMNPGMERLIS
Sequence of Rho-associated protein kinase 1 (Homo sapiens) (Q13464 2-1354 limits assumed): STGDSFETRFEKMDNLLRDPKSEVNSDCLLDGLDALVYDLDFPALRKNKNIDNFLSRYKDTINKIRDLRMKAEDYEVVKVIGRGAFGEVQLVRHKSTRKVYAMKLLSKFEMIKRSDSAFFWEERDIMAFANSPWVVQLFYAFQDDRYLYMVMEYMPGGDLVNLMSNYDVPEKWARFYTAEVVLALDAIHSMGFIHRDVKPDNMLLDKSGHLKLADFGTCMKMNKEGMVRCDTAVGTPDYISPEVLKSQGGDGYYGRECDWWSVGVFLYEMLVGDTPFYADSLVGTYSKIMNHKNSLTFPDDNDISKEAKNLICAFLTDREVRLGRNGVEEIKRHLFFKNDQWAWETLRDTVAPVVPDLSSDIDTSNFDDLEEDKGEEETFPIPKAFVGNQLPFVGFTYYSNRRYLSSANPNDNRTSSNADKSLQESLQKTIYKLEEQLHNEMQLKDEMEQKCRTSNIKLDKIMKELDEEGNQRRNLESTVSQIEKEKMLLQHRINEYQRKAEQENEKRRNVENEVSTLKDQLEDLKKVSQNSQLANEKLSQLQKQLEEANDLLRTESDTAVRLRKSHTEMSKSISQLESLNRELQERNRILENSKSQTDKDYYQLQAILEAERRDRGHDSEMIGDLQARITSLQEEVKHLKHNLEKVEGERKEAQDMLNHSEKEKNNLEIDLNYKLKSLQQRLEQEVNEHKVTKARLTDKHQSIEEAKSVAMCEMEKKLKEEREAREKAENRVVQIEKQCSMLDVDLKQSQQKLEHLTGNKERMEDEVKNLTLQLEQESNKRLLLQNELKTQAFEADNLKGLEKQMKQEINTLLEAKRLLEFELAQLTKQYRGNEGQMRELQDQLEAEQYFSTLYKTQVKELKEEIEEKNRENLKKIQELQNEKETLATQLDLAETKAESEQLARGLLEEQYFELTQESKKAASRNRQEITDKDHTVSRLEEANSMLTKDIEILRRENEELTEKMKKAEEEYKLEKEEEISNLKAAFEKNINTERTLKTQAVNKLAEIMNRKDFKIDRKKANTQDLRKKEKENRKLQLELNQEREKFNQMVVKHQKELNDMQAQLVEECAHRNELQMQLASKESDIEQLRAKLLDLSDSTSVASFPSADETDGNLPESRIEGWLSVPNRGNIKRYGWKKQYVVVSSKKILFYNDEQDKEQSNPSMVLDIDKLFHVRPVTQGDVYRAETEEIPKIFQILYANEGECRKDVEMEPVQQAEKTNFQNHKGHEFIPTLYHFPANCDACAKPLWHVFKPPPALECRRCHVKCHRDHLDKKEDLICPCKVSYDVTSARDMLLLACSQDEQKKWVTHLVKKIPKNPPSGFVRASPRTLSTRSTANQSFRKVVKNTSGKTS
Sequence of Ephrin type-A receptor 4 (Homo sapiens) (P54764 whole entry): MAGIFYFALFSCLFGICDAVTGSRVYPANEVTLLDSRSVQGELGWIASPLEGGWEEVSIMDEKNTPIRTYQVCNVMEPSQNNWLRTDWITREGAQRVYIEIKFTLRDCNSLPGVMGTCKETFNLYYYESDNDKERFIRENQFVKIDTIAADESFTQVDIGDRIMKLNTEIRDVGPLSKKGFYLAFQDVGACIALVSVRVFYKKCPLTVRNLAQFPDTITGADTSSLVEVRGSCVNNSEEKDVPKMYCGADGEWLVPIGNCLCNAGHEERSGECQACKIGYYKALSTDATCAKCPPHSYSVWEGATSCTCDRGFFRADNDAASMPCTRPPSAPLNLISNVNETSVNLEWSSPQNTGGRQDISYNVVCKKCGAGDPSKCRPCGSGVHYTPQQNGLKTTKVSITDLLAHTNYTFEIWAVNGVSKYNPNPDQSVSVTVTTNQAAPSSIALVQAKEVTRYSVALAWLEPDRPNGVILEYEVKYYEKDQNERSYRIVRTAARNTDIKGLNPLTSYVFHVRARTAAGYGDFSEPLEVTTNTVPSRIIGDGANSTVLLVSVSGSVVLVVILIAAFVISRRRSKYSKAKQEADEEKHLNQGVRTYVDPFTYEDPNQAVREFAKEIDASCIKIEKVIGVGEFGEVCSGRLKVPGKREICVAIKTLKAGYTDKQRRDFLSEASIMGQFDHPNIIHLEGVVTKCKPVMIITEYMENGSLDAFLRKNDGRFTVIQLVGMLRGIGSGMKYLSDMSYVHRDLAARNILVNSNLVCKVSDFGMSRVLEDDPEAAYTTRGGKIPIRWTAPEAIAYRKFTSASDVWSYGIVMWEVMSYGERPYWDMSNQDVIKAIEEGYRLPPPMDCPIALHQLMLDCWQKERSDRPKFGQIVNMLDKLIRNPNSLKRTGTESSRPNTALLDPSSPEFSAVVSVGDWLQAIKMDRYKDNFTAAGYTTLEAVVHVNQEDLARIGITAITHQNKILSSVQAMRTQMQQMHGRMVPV
Sequence of Transient receptor potential cation channel subfamily M member 7 (Homo sapiens) (Q96QT4 whole entry): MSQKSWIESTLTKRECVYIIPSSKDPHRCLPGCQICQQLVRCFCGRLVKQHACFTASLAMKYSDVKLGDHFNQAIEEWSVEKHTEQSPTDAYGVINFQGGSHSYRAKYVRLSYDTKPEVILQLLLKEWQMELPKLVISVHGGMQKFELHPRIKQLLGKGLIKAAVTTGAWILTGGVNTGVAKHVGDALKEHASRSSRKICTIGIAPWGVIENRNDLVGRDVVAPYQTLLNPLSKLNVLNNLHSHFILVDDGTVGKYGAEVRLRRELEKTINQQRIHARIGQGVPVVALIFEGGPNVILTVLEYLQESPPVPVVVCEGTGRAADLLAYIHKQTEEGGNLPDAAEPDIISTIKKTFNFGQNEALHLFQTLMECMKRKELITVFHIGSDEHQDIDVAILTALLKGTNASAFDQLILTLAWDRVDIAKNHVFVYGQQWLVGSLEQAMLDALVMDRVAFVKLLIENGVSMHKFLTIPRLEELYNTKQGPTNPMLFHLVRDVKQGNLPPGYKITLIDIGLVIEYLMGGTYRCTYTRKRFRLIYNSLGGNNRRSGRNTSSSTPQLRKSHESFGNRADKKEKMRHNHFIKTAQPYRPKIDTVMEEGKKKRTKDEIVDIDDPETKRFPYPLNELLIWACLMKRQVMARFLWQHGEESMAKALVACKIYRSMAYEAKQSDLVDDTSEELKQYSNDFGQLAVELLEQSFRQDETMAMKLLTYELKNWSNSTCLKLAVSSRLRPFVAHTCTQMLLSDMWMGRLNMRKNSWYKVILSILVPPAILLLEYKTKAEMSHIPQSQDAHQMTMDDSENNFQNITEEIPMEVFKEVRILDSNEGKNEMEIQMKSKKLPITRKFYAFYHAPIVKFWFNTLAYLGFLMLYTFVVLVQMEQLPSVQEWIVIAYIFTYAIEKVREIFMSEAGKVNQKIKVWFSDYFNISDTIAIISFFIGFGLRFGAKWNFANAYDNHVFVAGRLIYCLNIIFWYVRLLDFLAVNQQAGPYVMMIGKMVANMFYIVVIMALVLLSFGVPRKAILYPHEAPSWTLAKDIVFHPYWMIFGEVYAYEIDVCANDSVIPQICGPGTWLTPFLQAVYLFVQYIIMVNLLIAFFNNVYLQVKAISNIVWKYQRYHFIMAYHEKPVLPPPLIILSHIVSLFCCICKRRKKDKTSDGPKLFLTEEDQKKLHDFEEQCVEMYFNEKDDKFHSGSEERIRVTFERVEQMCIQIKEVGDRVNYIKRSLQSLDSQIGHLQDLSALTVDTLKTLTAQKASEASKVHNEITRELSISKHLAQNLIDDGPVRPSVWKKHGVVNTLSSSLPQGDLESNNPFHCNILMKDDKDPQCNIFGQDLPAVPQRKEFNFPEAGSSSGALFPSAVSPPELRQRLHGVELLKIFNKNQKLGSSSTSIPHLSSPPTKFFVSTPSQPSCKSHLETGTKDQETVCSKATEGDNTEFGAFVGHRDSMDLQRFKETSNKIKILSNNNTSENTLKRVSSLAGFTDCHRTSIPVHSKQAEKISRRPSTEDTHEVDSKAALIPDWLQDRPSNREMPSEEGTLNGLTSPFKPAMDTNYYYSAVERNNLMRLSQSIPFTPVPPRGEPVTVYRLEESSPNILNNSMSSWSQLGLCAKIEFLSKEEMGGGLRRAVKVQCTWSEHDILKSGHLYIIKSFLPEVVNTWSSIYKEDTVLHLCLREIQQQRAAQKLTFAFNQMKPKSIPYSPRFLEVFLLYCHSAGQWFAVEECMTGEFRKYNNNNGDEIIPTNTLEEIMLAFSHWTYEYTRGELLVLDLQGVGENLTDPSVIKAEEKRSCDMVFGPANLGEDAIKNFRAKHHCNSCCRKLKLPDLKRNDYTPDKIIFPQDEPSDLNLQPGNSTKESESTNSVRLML

- inhibition [1]: 3%
- fold change (FC) [2]: 0
- inhibition [3]: 0%
Compound: CNC(=O)c1ccccc1Oc1nc(Nc2cc(OC)c(OC)c(OC)c2)ncc1Br

- inhibition [4]: 10%
- inhibition [5]: 0%
- inhibition [6]: 11%
- inhibition [7]: 12%
Compound: CC(C)[C@H](NC(=O)c1cc(-c2cnn3cc(-c4ccc(OCCN5CCCCC5)cc4)cnc23)cs1)C(F)(F)F

- fold change (FC) [8]: 0.03
- inhibition [9]: 0%
- inhibition [10]: 8%
Compound: O=C(N[C@@H](C1CC1)C(F)(F)F)c1cc(-c2cnn3cc(-c4ccc(F)cc4)cnc23)cs1
